This is an account of results in ChEMBL document CHEMBL1139176, “Tetrazole and ester substituted tetrahydoquinoxalines as potent cholesteryl ester transfer protein inhibitors” (Bioorg Med Chem Lett, 2007).

The structures appear in SMILES notation.

For data set [1], the target named is T1, Cholesteryl ester transfer protein (Homo sapiens, UniProt P11597).
T1 sequence (P11597 whole entry): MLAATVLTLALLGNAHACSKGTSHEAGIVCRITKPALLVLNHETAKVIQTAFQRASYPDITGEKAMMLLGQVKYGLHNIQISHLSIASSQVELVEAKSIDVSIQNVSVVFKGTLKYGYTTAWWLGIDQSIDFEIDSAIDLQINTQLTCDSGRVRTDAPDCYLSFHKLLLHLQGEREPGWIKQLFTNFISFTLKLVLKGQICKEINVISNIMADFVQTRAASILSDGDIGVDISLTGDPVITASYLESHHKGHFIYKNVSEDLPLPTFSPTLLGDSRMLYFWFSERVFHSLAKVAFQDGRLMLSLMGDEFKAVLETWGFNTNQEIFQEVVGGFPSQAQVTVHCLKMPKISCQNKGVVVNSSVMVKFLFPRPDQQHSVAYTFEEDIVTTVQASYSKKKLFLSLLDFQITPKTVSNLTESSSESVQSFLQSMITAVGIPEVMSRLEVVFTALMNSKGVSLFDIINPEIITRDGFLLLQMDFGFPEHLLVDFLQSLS
The data set is described as follows: Inhibition of CETP in human plasma. In kind it is cell-free. In a few lines: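 Radiometric transfer of ³H-cholesteryl ester from HDL to LDL, with human plasma supplying both CETP and LDL. Inhibitor, plasma and ³H-CE-HDL (diluted to 50 cholesterol) were incubated in 4% (v/v) final DMSO for 6 h at 37 °C. The reaction was stopped with 10 U heparin in 0.3 M MnCl₂ (final) to precipitate LDL, then spun at 1000g and supernatant (2/3 of assay volume) removed. IC50 reported.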

The nature of data set [2]: Clearance in rat at 2 mg/kg, iv. Type of data set: ADME, organism-based. Also on record: dose 2 mg/kg, route intravenous. The conditions noted are these: in vivo.
Data set [3] in a line: Volume of distribution in rat at 2 mg/kg, iv. Also on record: dose 2 mg/kg, route intravenous. Type of data set: ADME, organism-based. To be noted: in vivo.
A short description of data set [4]: Half life in rat at 2 mg/kg, iv. Type of data set: ADME, organism-based. Also on record: dose 2 mg/kg, route intravenous. The conditions noted are these: in vivo.
Data set [5] can be described thus: Solubility at pH 7.4. Type of data set: physicochemical. To be noted: buffer.

The IC50 is the concentration that gives 50% inhibition. In data set [1], `CCC1CN(C(c2cc(C(F)(F)F)cc(C(F)(F)F)c2)c2nnn(C)n2)c2cc(C(F)(F)F)ccc2N1C(=O)N1CCCC1` (stereo unspecified) displayed an IC50 of 100 µM.

For `CCC1CN(C(c2cc(C(F)(F)F)cc(C(F)(F)F)c2)c2nnn(C)n2)c2cc(C(F)(F)F)ccc2N1CC1CCCC1` (stereo unspecified), inhibition in data set [1] was half-maximal at 0.854 µM (IC50).

Compound `CCCCOC(=O)N1c2ccc(C(F)(F)F)cc2N(C(c2cc(C(F)(F)F)cc(C(F)(F)F)c2)c2nnn(C)n2)CC1CC` (stereo unspecified) gave an IC50 in data set [1] of 1.11 µM.

For `CCOC(=O)N1c2ccc(Br)cc2N(C(C(=O)OC)c2cc(C(F)(F)F)cc(C(F)(F)F)c2)CC1CC` (stereo unspecified), the IC50 in data set [1] was 1.9 µM.

Regarding `CCOC(=O)N1c2ccc(C(F)(F)F)cc2N(C(c2cc(C(F)(F)F)cc(C(F)(F)F)c2)c2nnn(CC(=O)O)n2)CC1CC` (stereo unspecified), the midpoint of inhibition in data set [1], the IC50, lay at 54.6 µM.

Take `CCNC(=O)N1c2ccc(C(F)(F)F)cc2N(C(c2cc(C(F)(F)F)cc(C(F)(F)F)c2)c2nnn(C)n2)CC1CC` (stereo unspecified): half-maximal inhibition in data set [1] (IC50) required 46.4 µM.

`CCCCC(CC)COC(=O)N1c2ccc(C(F)(F)F)cc2N(C(c2cc(C(F)(F)F)cc(C(F)(F)F)c2)c2nnn(C)n2)CC1CC` (stereo unspecified) yielded an IC50 in data set [1] of 62.6 µM.

In data set [1], `CCC1CN(C(c2cc(C(F)(F)F)cc(C(F)(F)F)c2)c2nnn(C)n2)c2cc(C(F)(F)F)ccc2N1C(=O)N(C)C` (stereo unspecified) yielded an IC50 of 100 µM.

Turning to `CCC1CN(C(c2cc(C(F)(F)F)cc(C(F)(F)F)c2)c2nnn(C)n2)c2cc(C(F)(F)F)ccc2N1C(=O)OCC(C)C` (stereo unspecified), the midpoint of inhibition in data set [1], the IC50, lay at 0.232 µM.

On to `CCOC(=O)N1c2ccc(C(F)(F)F)cc2N(C(c2cc(C(F)(F)F)cc(C(F)(F)F)c2)c2nnn(CC(=O)OC(C)(C)C)n2)CC1CC` (stereo unspecified), for which the IC50 in data set [1] came out at 14.6 µM.

Take `CCOC(=O)N1c2ccc(C(F)(F)F)cc2N(C(c2cc(C(F)(F)F)cc(C(F)(F)F)c2)c2nnn(CC3CC3)n2)CC1CC` (stereo unspecified): in data set [1], the IC50 is 4.55 µM.

The compound `CCC1CN(C(c2cc(C(F)(F)F)cc(C(F)(F)F)c2)c2nnn(C)n2)c2cc(C(F)(F)F)ccc2N1C(=O)OCc1ccccc1` (stereo unspecified) returned an IC50 in data set [1] of 4.4 µM. This IC50 and that of the compound before are within 1.5-fold of each other.

As to `CCOC(=O)N1c2ccc(C(F)(F)F)cc2N(C(c2cc(C(F)(F)F)cc(C(F)(F)F)c2)c2nnn(CCN(C)C)n2)CC1CC` (stereo unspecified), it took 7.81 µM to reach half-maximal inhibition in data set [1] (IC50).

The compound `CCOC(=O)N1c2ccc(C(F)(F)F)cc2N(C(c2cc(C(F)(F)F)cc(C(F)(F)F)c2)c2nnn(CCC#N)n2)CC1CC` (stereo unspecified) had an IC50 in data set [1] of 3.42 µM.

For the compound `CCOC(=O)N1c2ccc(C(F)(F)F)cc2N(C(c2cc(C(F)(F)F)cc(C(F)(F)F)c2)c2nnn(CC(=O)OC)n2)CC1CC` (stereo unspecified), the IC50 in data set [1] worked out at 32.5 µM.

In data set [1], `CCC1CN(C(c2cc(C(F)(F)F)cc(C(F)(F)F)c2)c2nnn(C)n2)c2cc(C(F)(F)F)ccc2N1C(=O)N1CCOCC1` (stereo unspecified) came in with an IC50 of 36.9 µM.

In data set [1], `CCOC(=O)N1c2ccc(C(F)(F)F)cc2N(C(c2cc(C(F)(F)F)cc(C(F)(F)F)c2)c2nnn(CCC(=O)OC)n2)CC1CC` (stereo unspecified) had an IC50 of 4.42 µM.

As to `CCC1CN(C(c2cc(C(F)(F)F)cc(C(F)(F)F)c2)c2nnn(C)n2)c2cc(C(F)(F)F)ccc2N1C[C@H]1CC[C@H](CC(=O)O)CC1` (stereo partly specified), 2.91 µM corresponded to half-maximal inhibition in data set [1] (IC50).

For the compound `CCOC(=O)N1c2ccccc2N(C(Cc2ccccc2)C(=O)OC)CC1CC` (stereo in doubt; (D1)-9a), in data set [1], the IC50 was above 100 µM.

On to `CCOC(=O)N1c2ccccc2N(C(Cc2cc(C(F)(F)F)cc(C(F)(F)F)c2)C(=O)OC)CC1CC` (stereo in doubt; (D1)-10a), for which, in data set [1], the IC50 was above 100 µM.

Regarding `CCOC(=O)N1c2ccccc2N(C(C(=O)OC)c2cc(C(F)(F)F)cc(C(F)(F)F)c2)CC1CC` (stereo in doubt; (D1)-16a), the IC50 in data set [1] was 5 µM.

`CCOC(=O)N1c2cc(Cl)c(Cl)cc2N(C(C(=O)OC)c2cc(C(F)(F)F)cc(C(F)(F)F)c2)CC1CC` (stereo in doubt; (D1)-18a) displayed an IC50 in data set [1] of 92.5 µM.

For the compound `CCOC(=O)N1c2ccc(C(F)(F)F)cc2N(C(C(=O)OC)c2cc(C(F)(F)F)cc(C(F)(F)F)c2)CC1CC` (stereo in doubt; (D1)-22a), the IC50 in data set [1] turned out to be 0.5 µM. Against the preceding compound, the IC50 is about 180-fold lower.

The compound `CCOC(=O)N1c2ccc(C(F)(F)F)cc2N(C(c2cc(C(F)(F)F)cc(C(F)(F)F)c2)c2nnn(C)n2)CC1CC` (stereo in doubt; (D1)-28a) registered an IC50 in data set [1] of 0.87 µM.

As to `CCC1CN(C(c2cc(C(F)(F)F)cc(C(F)(F)F)c2)c2nnn(C)n2)c2cc(C(F)(F)F)ccc2N1C(=O)NCCO` (stereo in doubt; (D1)-33a), the IC50 in data set [1] was 100 µM. Compared with the last compound, the IC50 is about 110-fold higher.

In data set [1], `CCC1CN(C(c2cc(C(F)(F)F)cc(C(F)(F)F)c2)c2nnn(C)n2)c2cc(C(F)(F)F)ccc2N1CC1CCCCC1` (stereo in doubt; (D1)-39a) registered an IC50 of 1.3 µM. Against the preceding compound, the IC50 is about 77-fold lower.

As for `CCOC(=O)N1c2ccc(C(F)(F)F)cc2N(C(c2cc(C(F)(F)F)cc(C(F)(F)F)c2)c2nnn(CCO)n2)CC1CC` (stereo in doubt; (D1)-46a), the IC50 in data set [1] came to 2.26 µM. Against the preceding compound, the IC50 is about 1.7-fold higher.

`CCOC(=O)N1c2ccc(C(F)(F)F)cc2N(C(c2cc(C(F)(F)F)cc(C(F)(F)F)c2)c2nnn(CC(N)=O)n2)CC1CC` (stereo in doubt; (D1)-50a) displayed an IC50 in data set [1] of 5.22 µM. This IC50 is about 2.3-fold higher than that of the compound before.

Compound `CCOC(=O)N1c2ccc(C(F)(F)F)cc2N(C(c2cc(C(F)(F)F)cc(C(F)(F)F)c2)c2nnn(C)n2)C[C@H]1CC` (stereo in doubt; (D1)-55a) yielded an IC50 in data set [1] of 0.44 µM.

`CCOC(=O)N1c2ccc(C(F)(F)F)cc2N(C(c2cc(C(F)(F)F)cc(C(F)(F)F)c2)c2nnn(C)n2)C[C@@H]1CC` (stereo in doubt; (D1)-55b): 47.5 µM corresponded to half-maximal inhibition in data set [1] (IC50). Against the preceding compound, the IC50 is about 110-fold higher.

Compound `CCOC(=O)N1c2ccccc2N(C(Cc2ccccc2)C(=O)OC)CC1CC` (stereo in doubt; (D2)-9b) had an IC50 in data set [1] above 100 µM.

`CCOC(=O)N1c2ccccc2N(C(Cc2cc(C(F)(F)F)cc(C(F)(F)F)c2)C(=O)OC)CC1CC` (stereo in doubt; (D2)-10b) came in with an IC50 in data set [1] above 100 µM.

Consider `CCOC(=O)N1c2ccccc2N(C(C(=O)OC)c2cc(C(F)(F)F)cc(C(F)(F)F)c2)CC1CC` (stereo in doubt; (D2)-16b), for which half-maximal inhibition in data set [1] (IC50) required 8.6 µM.

For the compound `CCOC(=O)N1c2cc(Cl)c(Cl)cc2N(C(C(=O)OC)c2cc(C(F)(F)F)cc(C(F)(F)F)c2)CC1CC` (stereo in doubt; (D2)-18b), the concentration for half-maximal inhibition (IC50) in data set [1] worked out at 93.4 µM.

Turning to `CCOC(=O)N1c2ccc(C(F)(F)F)cc2N(C(C(=O)OC)c2cc(C(F)(F)F)cc(C(F)(F)F)c2)CC1CC` (stereo in doubt; (D2)-22b), half-maximal inhibition in data set [1] (IC50) required 0.56 µM.

In data set [1], `CCOC(=O)N1c2ccc(C(F)(F)F)cc2N(C(c2cc(C(F)(F)F)cc(C(F)(F)F)c2)c2nnn(C)n2)CC1CC` (stereo in doubt; (D2)-28b) displayed an IC50 of 0.23 µM. This IC50 lies about 2.4-fold lower than the previous one.

`CCC1CN(C(c2cc(C(F)(F)F)cc(C(F)(F)F)c2)c2nnn(C)n2)c2cc(C(F)(F)F)ccc2N1C(=O)NCCO` (stereo in doubt; (D2)-33b) showed an IC50 in data set [1] of 4.57 µM.

In data set [1], `CCC1CN(C(c2cc(C(F)(F)F)cc(C(F)(F)F)c2)c2nnn(C)n2)c2cc(C(F)(F)F)ccc2N1CC1CCCCC1` (stereo in doubt; (D2)-39b) returned an IC50 of 5.7 µM.

In data set [1], `CCOC(=O)N1c2ccc(C(F)(F)F)cc2N(C(c2cc(C(F)(F)F)cc(C(F)(F)F)c2)c2nnn(CCO)n2)CC1CC` (stereo in doubt; (D2)-46b) showed an IC50 of 2.22 µM.

`CCOC(=O)N1c2ccc(C(F)(F)F)cc2N(C(c2cc(C(F)(F)F)cc(C(F)(F)F)c2)c2nnn(CC(N)=O)n2)CC1CC` (stereo in doubt; (D2)-50b) displayed an IC50 in data set [1] of 100 µM.

`CCOC(=O)N1c2ccc(C(F)(F)F)cc2N(C(c2cc(C(F)(F)F)cc(C(F)(F)F)c2)c2nnn(C)n2)C[C@@H]1CC` (stereo in doubt; (D2)-55c): the IC50 in data set [1] came to 1.5 µM.

What is called clearance is the rate of elimination divided by the concentration. A lower clearance goes with a low capacity for elimination. As a reminder, the Vd is the apparent volume that relates the amount in the body to the concentration in plasma or blood. Lower therefore signals confinement near the circulation. As usually defined, the half-life is the time needed for the level to fall by half in the phase considered. As a reminder, the Solubility is the concentration that dissolves in the medium under given conditions. Low values mean little dissolved substance, high ones much dissolved substance. Turning to `CCOC(=O)N1c2ccc(C(F)(F)F)cc2N(C(c2cc(C(F)(F)F)cc(C(F)(F)F)c2)c2nnn(C)n2)C[C@H]1CC` (stereo in doubt; (D2)-55d), the clearance in data set [2] worked out at 13 mL/min/kg. In data set [3], the Vd was found to be 2.6 L/kg. In addition, in data set [4], the half-life is 2.4 h. Moreover, in data set [5], the Solubility was below 0.01 µg/mL. This compound also displayed an IC50 in data set [1] of 0.143 µM.
